Test system: HUVEC
Experiment: Inhibitory activity against human umbilical vein endothelial cells (HUVEC) was assayed using MTT colorimetric proliferation assay
Type: functional, cell-based
Outline: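 HUVEC grown in EGM-2 medium with growth factor, seeded at 10,000 cells/well and left 4 h to adhere. Test compounds diluted in the medium were added. Incubation in a 5% CO₂ humidified atmosphere, then viability read by MTT colorimetric proliferation assay. Growth inhibition reported as IC50.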

Row | Structure (SMILES) | IC50
1 | C[C@H]1[C@@H]2CC[C@@H](C)[C@@H]3CCC4(C)OO[C@@]23[C@H](O[C@@H]1S(=O)(=O)c1ccccc1)O4 (single isomer, unassigned) | 1.74 µM
2 | C[C@H]1[C@H](Oc2ccccc2)O[C@@H]2OC3(C)CC[C@H]4[C@H](C)CC[C@@H]1[C@@]24OO3 (single isomer, unassigned) | 31 µM
3 | CC(=O)S[C@H]1O[C@@H]2O[C@]3(C)CC[C@H]4[C@H](C)CC[C@@H]([C@H]1C)[C@@]24OO3 | 4.56 µM
4 | C[C@H]1[C@H](S(=O)(=O)c2ccccc2)O[C@@H]2OC3(C)CC[C@H]4[C@H](C)CC[C@@H]1[C@@]24OO3 (single isomer, unassigned) | 12.8 µM
5 | C[C@@H]1[C@@H]2CC[C@@H](C)[C@@H]3CCC4(C)OO[C@@]23[C@H](O[C@@H]1S(=O)(=O)c1ccccc1)O4 (single isomer, unassigned) | 18.2 µM
6 | C[C@H]1[C@@H](O)O[C@@H]2O[C@@]3(C)CC[C@H]4[C@H](C)CC[C@@H]1[C@@]24OO3 [ARTENIMOL] | 8.91 µM
7 | C[C@H]1[C@H](S)O[C@@H]2OC3(C)CC[C@H]4[C@H](C)CC[C@@H]1[C@@]24OO3 (single isomer, unassigned) | 1.29 µM
8 | C[C@H]1[C@H](Sc2ccccc2)O[C@@H]2OC3(C)CC[C@H]4[C@H](C)CC[C@@H]1[C@@]24OO3 (single isomer, unassigned) | 0.93 µM
9 | CCO[C@H]1O[C@@H]2O[C@@]3(C)CC[C@H]4[C@H](C)CC[C@@H]([C@H]1C)[C@@]24OO3 [ARTEMOTIL] | > 50 µM
10 | C[C@H]1[C@@H](Sc2ccccc2)O[C@@H]2OC3(C)CC[C@H]4[C@H](C)CC[C@@H]1[C@@]24O3 (single isomer, unassigned) | > 50 µM
11 | C[C@H]1[C@@H](Oc2ccccc2)O[C@@H]2OC3(C)CC[C@H]4[C@H](C)CC[C@@H]1[C@@]24OO3 (single isomer, unassigned) | 33.8 µM
12 | C[C@@H]1CC[C@H]2[C@@H](C)C(=O)O[C@@H]3O[C@@]4(C)CC[C@@H]1[C@]32OO4 [ARTEMISININ] | > 50 µM
13 | C[C@@H]1CC[C@H]2[C@@H](C)C(=O)O[C@@H]3O[C@@]4(C)CC[C@@H]1[C@]32O4 [DEOXYARTEMISININ] | > 50 µM
14 | C[C@H]1[C@@H](Sc2ccccc2)O[C@@H]2OC3(C)CC[C@H]4[C@H](C)CC[C@@H]1[C@@]24OO3 (single isomer, unassigned) | 5.24 µM
15 | C[C@@H]1[C@@H]2CC[C@@H](C)[C@@H]3CCC4(C)O[C@@H](O[C@@H]1S(=O)(=O)c1ccccc1)[C@]23O4 (single isomer, unassigned) | > 50 µM
